Published values pooled from the literature.
Each line is one published result; the experiments were not run side by side.
Target: Casein kinase I isoform gamma-2 (CSNK1G2, Homo sapiens, UniProt P78368)

The remaining activity of `Cc1sc(C(=O)NC2COC2)cc1-n1cc(NC(=O)Nc2c(F)cccc2Cl)cn1` is reported as 104% (enzyme activity; inhibitor; 10 µM).
`COc1cc(Nc2c(C#N)cnc3cc(OCCCN4CCN(C)CC4)c(OC)cc23)c(Cl)cc1Cl` gave a remaining signal of 98.3% (cell-free assay; 0.5 µM).
`CNC(=O)c1cc(Oc2ccc(NC(=O)Nc3ccc(Cl)c(C(F)(F)F)c3)cc2)ccn1` gave an inhibition of 5% (enzyme activity; inhibitor; 0.3 µM).
`C[C@@H](c1cccc(C#N)c1)n1cc(Cl)cc(C(N)=O)c1=N` gave a remaining binding of 100% (cell-free assay; competition with immobilised ligand; 1 µM).
`O=C(Nc1cnn(-c2csc(C(=O)NC3COC3)c2)c1)Nc1c(F)cccc1Cl` has a remaining activity of 90.2% (enzyme activity; inhibitor; 5 µM).
The remaining signal of `O=C1Nc2ccc(Cl)cc2C1=Cc1cc(Cl)c(O)c(Cl)c1` is reported as 83.5% (cell-free assay; 0.5 µM).
With `CN1CCN(c2cnc3c(C4CCN(C(=O)c5ccc(OC(F)(F)F)cc5N)CC4)ncnc3c2)CC1` the remaining binding was 100% (cell-free assay; competition with immobilised ligand; 1 µM).
`CN1CC(Oc2cnc(C#N)cc2-c2ccn3nc(NC(=O)C4CC4)cc3c2)C1` has an inhibition of -2% (enzyme activity; inhibitor; 1 µM).
For `O=C(CSc1nc2nccnc2c(=O)n1CCc1ccccc1)Nc1nccs1`, the inhibition was 14% (enzyme activity; inhibitor; 10 µM).
For `CC1=C(C#N)[C@@H](c2ccc3[nH]nc(C)c3c2)C(C#N)=C(c2ccc(Cl)cc2)N1`, the remaining binding was 100% (cell-free assay; competition with immobilised ligand; 1 µM).
For `Cc1ccc(Nc2nccc(N(C)c3ccc4c(C)n(C)nc4c3)n2)cc1S(N)(=O)=O`, the remaining signal was 96.9% (cell-free assay; inhibitor; 0.5 µM).
The inhibition of `CCCS(=O)(=O)Nc1ccc(F)c(C(=O)c2c[nH]c3ncc(-c4ccc(Cl)cc4)cc23)c1F` is reported as under 10% (enzyme activity; inhibitor; 1 µM).
With `COc1cc(Cl)c(C(=O)N[C@@H](CN[C@H]2CC[C@@H](N)CC2)Cc2ccc(C#N)cc2)cc1-c1ccc(CN[C@H](C)c2ccc(C)cc2)o1` the remaining activity was 112% (enzyme activity; inhibitor; 1 µM).
For `Nc1cnc(N2CCc3cc(S(=O)(=O)Nc4c(F)cc(Cl)cc4F)cc(N4CCCC4=O)c32)nc1`, the remaining binding was 88% (cell-free assay; competition with immobilised ligand; 1 µM).
With `COc1cc2ncnc(Nc3ccc(Oc4ccccc4)cc3C)c2cc1OC` the inhibition was 5% (enzyme activity; inhibitor; 1 µM).
With `CC(C)(C)c1nc(-c2cccc(NS(=O)(=O)c3c(F)cccc3F)c2F)c(-c2ccnc(N)n2)s1` the remaining activity was 101% (enzyme activity; inhibitor; radiometric; 1 µM).
With `N#CCCc1ccc2c(c1)-c1[nH]c3ccc([N+](=O)[O-])cc3c1CC(=O)N2` the remaining signal was 84.8% (cell-free assay; 0.5 µM).
With `C[C@H](NC(=O)c1cnc2n1[C@](C)(Cc1ccc(C#N)cc1)C(=O)N2c1cc(Cl)c(F)c(Cl)c1)C(=O)NC1(c2ccccn2)CC1` the remaining binding was 90% (cell-free assay; competition with immobilised ligand; 1 µM).
With `CN(CCCC(F)(F)F)c1nccc(-c2cnn3ncccc23)n1` the remaining binding was 100% (binding; 1 µM).
With `COc1cc(/C=C/C(=O)CC(=O)/C=C/c2ccc(O)c(OC)c2)ccc1O` the activity vs control was 77% (enzyme activity; inhibitor; 1 µM).
The remaining binding of `O=C(NCCCC1CCCCC1)c1ccc(CNC(=O)c2cnn(-c3ccccc3)c2C(F)(F)F)cc1` is reported as 96% (cell-free assay; competition with immobilised ligand; 0.1 µM).
`Cc1ccc(NC(=O)c2ccc(C)c(C(F)(F)F)c2)cc1C#Cc1nn(C2CCC(O)CC2)c2ncnc(N)c12` (stereo not shown) has a remaining signal of 114% (cell-free assay; 10 µM).
